MIN6 prolif: induces beta-cell replication in MIN6 cells; AID 2380; proliferation, % at 10 µM; 0.29% of 330,000 active; MIN6 cells proliferation, ATPlite luminescence, 48 h; cells starved in 0.2% serum; 100% = growth in 10% serum;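 active = compounds whose signal lies at least 3.5 SD above the mean of all wells on their plate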;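 also: 0% = DMSO-treated cells in low-serum medium and 100% = 10% serum control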
TLR4 MyD88 comp: inhibitors of human TLR4-MyD88 binding. O00206+Q99836. HeLa CL3-4 TLR4/MyD88 BLA complementation, FRET ratio. inhibition, % at 8.4 µM. 0.18% of 200,000 active. AID 861; in the data active = inhibition above about 25%;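 also: 0% = vehicle and 100% = reference inhibitor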
NOD2 RIPK2 PPI: blocks binding of human NOD2 to RIPK2; CHO BLA complementation NOD2-RIPK2, CCF4 ratio; inhibition, % at 4.98 µM; 0.38% of 360,000 active; in the data active = inhibition above about 21%;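 also: 0% = vehicle only and 100% = reference blocker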
MC4R antag cAMP: blocks human MC4R cAMP signaling; inhibition, % at 6.5 µM; MC4R-expressing cells, MTII-stimulated cAMP, LANCE TR-FRET; AID 540295; 0.48% of 360,000 active;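 active = inhibition above its plate's cutoff, the mean of tested wells on that plate plus 3 SD, cut at about 29% in these data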;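 also: 0% = Melanotan II alone and 100% = Melanotan II plus saturating MCL0020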
Target sequence (P32245 whole entry, looked up): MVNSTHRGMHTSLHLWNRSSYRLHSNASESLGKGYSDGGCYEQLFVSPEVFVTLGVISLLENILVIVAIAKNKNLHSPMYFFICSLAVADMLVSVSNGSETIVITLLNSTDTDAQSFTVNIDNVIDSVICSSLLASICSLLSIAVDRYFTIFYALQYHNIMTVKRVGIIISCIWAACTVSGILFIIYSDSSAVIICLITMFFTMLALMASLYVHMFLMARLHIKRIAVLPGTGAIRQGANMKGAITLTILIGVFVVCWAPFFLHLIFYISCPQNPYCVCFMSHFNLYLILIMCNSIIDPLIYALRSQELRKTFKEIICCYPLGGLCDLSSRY
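System – human MC4R-expressing U2OS cells · Also added – Melanotan II · Dosing – one concentration, 6.5 µM nominal · Timing – 30-min compound, 1-h challenge, 1-h detection, room temperature · Measured by – Eu-cAMP/anti-cAMP TR-FRET, emission 671 nm · Replicates – singlicate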
MC4R barr agon: human MC4R agonism via beta-arrestin | U2OS MC4R beta-arrestin complementation, luminescence; percent of melanotan II response, DMSO zero | 0.98% of 360,000 active | AID 540308 | activation, % at 8.9 µM;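 active = activation above a per-plate cutoff, the mean activation of sample wells on that plate plus 3 SD, cut at about 8% in these data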
TLR9-MyD88 block: inhibitors of human TLR9-MyD88 binding. Q9NR96+Q99836. CHO BLA complementation TLR9-MyD88, CCF4 FRET ratio. inhibition, % at 4.98 µM. 0.21% of 340,000 active. AID 504734;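 active = inhibition above the mean over all tested compounds plus 3 SD, cut at about 21% in these data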;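 also: 0% = DMSO only wells and 100% = clavulanate BLA inhibitor control wells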
MC4R barr ag: human MC4R beta-arrestin agonism confirmation. shares compounds with MC4R barr agon. U2OS MC4R beta-arrestin recruitment, luminescence; scaled DMSO 0%, Melanotan II 100%. activation, % at 8.9 µM. 31% of 2,400 active;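 active = mean activation across replicates above the hit cutoff set in the earlier primary screen, cut at about 8% in these data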
MOR DOR agonist: activates mu-delta opioid heterodimer, MC4R agonist counter-screen | shares compounds with MC4R barr agon | U2OS PathHunter beta-arrestin, beta-gal luminescence; percent of deltorphin B response, DMSO zero | activation, % at 9.2 µM | 5.8% of 2,400 active;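 active = mean activation across replicates exceeds the hit threshold derived in the earlier primary screen, cut at about 18% in these data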;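 also: 100% = deltorphin B at 0.9 µM final and 0% = DMSO alone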
Active calls of the source: *; · = no result given; ! = a repeat was not active. Rows were chosen to be rich in hits. Some 2.1% of all compounds tested hit in one or more screens of this group.

SMILES	MIN6 prolif	TLR4 MyD88 comp	NOD2 RIPK2 PPI	MC4R antag cAMP	MC4R barr agon	TLR9-MyD88 block	MC4R barr ag	MOR DOR agonist
COc1ccc(/C=C2\SC(=S)N(CCCC(=O)Nc3ccc(O)cc3)C2=O)cc1	-6	·	-9	27	17*	3	10*	2
CC(=O)N1CCN(C(=O)c2cc(=O)c3ccccc3o2)CC1	-1	·	-3	-6	-2	-8	·	·
COc1ccc(O)c(/C=C2/SC(=S)N(Cc3ccccc3)C2=O)c1	-7	·	-4	-4	0	-10	·	·
C=C(C)c1cccc(C(C)(C)NC(=O)NCc2ccc(OC)cc2)c1	0	5	-9	1	17*	-16	1	5
O=C(Nc1ccc(S(=O)(=O)Nc2nccs2)cc1)c1ccccc1OC(F)F	-2	·	6	8	1	2	·	·
COc1ccc(C)cc1NC(=S)N1CCN(S(C)(=O)=O)CC1	-1	-1	4	18	0	-5	·	·
O=C(COC(=O)C1CCN(c2ccc(C(F)(F)F)cn2)CC1)Nc1cccc(F)c1	1	·	6	8	13*	8	-2	6
O=C([C@H](Cc1ccccc1)N1C(=O)c2ccccc2C1=O)N1CCOCC1	2	·	-7	23	1	3	·	·
O=C(NC(=S)Nc1nc(-c2ccccc2)cs1)c1cncc(Br)c1	-3	-9	4	5	22*	2	6	1
CC(C)(C)NC(=O)CN(C(=O)CCC(=O)Nc1nccs1)c1ccccc1F	·	·	-14	10	12*	-15	0	2
Nc1nonc1-c1nc2ccccc2n1Cc1ccc(Cl)cc1	-1	16	-2	-6	11*	5	-1	5
Cc1ccc(NC(=O)CSc2ccccc2NC(=O)c2ccccc2)cc1Cl	-5	0	3	12	13*	16	8	24*
O=C(Nc1ccccc1F)c1ccc(CSc2ccccc2)o1	0	5	-5	24	-2	-7	·	·
O=[N+]([O-])c1cc(S(=O)(=O)N2CCCC2)ccc1N/N=C/c1cccs1	0	-10	-9	-7	20*	-15	2	4
S=c1[nH]cc(-c2ccc(Cl)cc2)n1Cc1ccccc1	-1	·	1	-2	19*	0	3	11
CCOc1ccc(/C=C2\CCC(C3CCCC3)C2=O)cc1 (configuration not stated)	-2	·	-1	3	-1	2	·	·
Cc1cccc(NC(=O)c2cccc3c2C(=O)c2ccccc2-3)c1	2	13	-3	5	33*	3	8.3*	9
NC(c1ccccc1)c1csc(NC(=O)Nc2cccc(Cl)c2)n1 (configuration not stated)	·	·	2	-7	12*	·	13*	13
O=C1/C(=C/c2cccs2)CCC/C1=C\c1cccs1	-4	·	-3	10	-5	0	·	·
O=C(CCN1C(=O)/C(=C/C=C/c2ccccc2)SC1=S)Nc1ccccn1	-6	3	-4	14	34*	0	22*	12
COc1cccc(-c2cnc3c(NC=O)cc(-c4cccc(NC(C)=O)c4)cn23)c1	·	·	3	-6	12*	·	12*	2
CC1CCC(C(C)C)C(OC(=O)Cn2c(-c3ccc(Br)cc3)[n+](C)c3ccccc32)C1 (configuration not stated)	-7	-4	-14	-2	12*	4	13*!	7
O=C(C1CCCCC1)N1C[C@@H](n2cc(-c3ccc(F)cc3)nn2)[C@H](O)C[C@@H]1c1ccc(Cl)cc1	·	·	2	9	12*	0	-2	10
COc1cccc(OCc2nn3c(=O)c(-c4ccccc4)nnc3s2)c1	·	·	0	4	1	0	·	·
O=C(CSc1ccc2nnc(CCNC(=O)c3ccccc3)n2n1)Nc1ccc(F)cc1F	0	·	-9	11	-2	-12	·	·
SMILES	MIN6 prolif	TLR4 MyD88 comp	NOD2 RIPK2 PPI	MC4R antag cAMP	MC4R barr agon	TLR9-MyD88 block	MC4R barr ag	MOR DOR agonist
O=C(NCc1ccc2c(c1)OCO2)c1cc(-c2cc(Cl)ccc2O)n[nH]1	-4	·	-1	3	11*	8	5	4
Cc1c(NS(=O)(=O)c2ccccc2)c(=O)n(-c2ccccc2)n1C	3	8	-3	1	0	5	·	·
Fc1cc(Br)ccc1Nc1nc2ccccc2n2nnnc12	-1	9	-1	-1	14*	-2	9.6*	5
COc1ccc(OC2C(=O)N(Cc3ccc4c(c3)OCO4)C2c2cccs2)cc1 (configuration not stated)	-3	17	0	6	-1	0	·	·
Cc1cc(=O)[nH]c(SC(C)C(=O)Nc2cccc3ccccc23)n1 (configuration not stated)	0	·	-9	8	0	-6	·	·
O=[N+]([O-])c1ccc(/C=C/c2ccc3cccc([N+](=O)[O-])c3n2)cc1	0	-3	3	4	10*	-3	4	7
CC(=O)c1cccc(-c2cnc3c(NC=O)cc(-c4ccccc4)cn23)c1	·	·	-6	-2	9.6*	·	13*	4
CCSc1ccc(-c2nn(-c3ccccc3)cc2/C=C(/C#N)C(=O)NCCCOC)cc1	·	12	-3	-19	22*	-4	40*	19*
CC1(C(=O)Nc2ccccc2)Cc2c(-c3cccc(C(F)(F)F)c3)ccnc2O1 (configuration not stated)	·	·	-10	1	4	·	·	·
COc1ccccc1NC(=O)C(C)OC(=O)CCC1CCCCC1 (configuration not stated)	5	·	-16	-1	1	8	·	·
CN(C)S(=O)(=O)c1ccc(Cl)c(NC(=O)CN2C(=O)NC(C)(C3CC3)C2=O)c1 (configuration not stated)	-3	·	1	17	-1	0	·	·
O=C(c1nc2ccccn2c1CNCCCn1nnc2ccccc21)N1CCOCC1	0	-30	6	10	-1	-4	·	·
CC(=O)Nc1cccc(N(C)S(C)(=O)=O)c1	-1	8	-7	3	2	5	·	·
CCC(C)c1ccc(OCC(=O)Nc2ccc(CN3CCOCC3)cc2)cc1 (configuration not stated)	-3	·	0	3	-1	-16	·	·
CCCCCCCCCCOC(=O)Cn1c(COc2ccc(OC)cc2)[n+](C)c2ccccc21	-6	·	5	8	35*	-6	19*	24*!
